Series [1] in a line: Drug level in ICR mouse lung at 20 mg/kg administered intratracheally after 5 mins. In kind it is ADME, organism-based. Further details: dose 20 mg/kg, route endotracheal. The note with it: inhaled or intranasal, read-out: Drug uptake. In a few lines:
(§1)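 Male ICR mice (4-6 weeks) under isoflurane given the enantiomer in sterile saline (1 ml/kg) intratracheally by micropipette. Whole lungs taken at indicated times, homogenised in sterile PBS with 50 U/ml heparin, centrifuged; 300 µl aliquot ultrafiltered and filtrate analysed by chiral HPLC (Chiralpak IA; water with 0.1 M KPF6/acetonitrile 30:70, 1.0 mL/min). Level expressed as µg/lung; mean ± SEM, n = 3.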

Series [2] can be described thus: Drug level in ICR mouse lung at 20 mg/kg administered intratracheally after 15 mins. In kind it is ADME, organism-based. Further details: dose 20 mg/kg, route endotracheal. The note with it: inhaled or intranasal, read-out: Drug uptake. In outline: as §1
A short description of series [3]: Drug level in ICR mouse lung at 20 mg/kg administered intratracheally after 30 mins. Further details: dose 20 mg/kg, route endotracheal. In kind it is ADME, organism-based. The note with it: inhaled or intranasal, read-out: Drug uptake. In a few lines:
as §1

The subject of series [4] is Lung. The series is described as follows: Drug level in ICR mouse lung treated intratracheally with 20 mg/kg (S)-Mepenzolate after 5 to 30 mins. In kind it is ADME, organism-based. Further details: dose 20 mg/kg, route endotracheal. The conditions noted are these: in vivo, inhaled_or_intranasal. In outline: as §1
For series [5], the system named is Mus musculus. The experiment in a line: Bronchodilatory activity in ICR mouse assessed as supression of methacholine-induced increase in airway resistance at 38 ug/kg administered intratracheally 1 hr prior to methacholine challenge. In kind it is functional, organism-based. In a few lines: (§2)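 Male ICR mice (4-6 weeks) given compound intratracheally in saline (1 ml/kg). 1 h later, anaesthetised with chloral hydrate (500 mg/kg), tracheotomised, and ventilated at 150 breaths/min, tidal volume 8.7 ml/kg, PEEP 2-3 cmH₂O. Challenged with nebulised methacholine (5 mg/ml), five 20 s exposures 40 s apart. Airway resistance measured after each challenge by snapshot technique. Mean ± SEM.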

The test system of series [6] is Mus musculus. The experiment in a line: Bronchodilatory activity in ICR mouse assessed as supression of methacholine-induced increase in airway resistance at 3.8 ug/kg administered intratracheally 1 hr prior to methacholine challenge. The series is classed as functional, organism-based. In a few lines: as §2
The test system of series [7] is Mus musculus. The series is described as follows: Antiinflammatory activity against ICR mouse assessed as inhibition of porcine pancreatic elastase-induced increase in leucocyte count in BALF at 7.5 to 38 ug/kg administered intratracheally 1 hr prior to porcine pancreatic elastase challenge measured after 6 hrs. In kind it is functional, organism-based. In a few lines: (§3)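 Male ICR mice (4-6 weeks), isoflurane-anaesthetised, dosed intratracheally in sterile saline (1 ml/kg) 1 h before intratracheal PPE (20 U/kg) or vehicle. BALF taken 6 h after PPE; total cells counted by hemocytometer, cytospin slides stained with Diff-Quik to get neutrophil fraction of total cells. Mean ± SEM; Tukey's test.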

Series [8] deals with Mus musculus. The series is described as follows: Antiinflammatory activity against ICR mouse assessed as inhibition of porcine pancreatic elastase-induced increase in neutrophil count in BALF at 7.5 to 38 ug/kg administered intratracheally 1 hr prior to porcine pancreatic elastase challenge measured after 6 hrs. The series is classed as functional, organism-based. In outline: as §3

In series [9] the test system is Mus musculus. The experiment in a line: Antiinflammatory activity against ICR mouse assessed as inhibition of porcine pancreatic elastase-induced increase in TNF-alpha level at 7.5 to 38 ug/kg administered intratracheally 1 hr prior to porcine pancreatic elastase challenge measured after 6 hrs by ELISA. The series is classed as functional, organism-based. In outline:
(§4)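 Male ICR mice, 4-6 weeks old, under isoflurane anaesthesia, given each enantiomer or racemate intratracheally in sterile saline (1 ml/kg) by micropipette; 1 h later PPE (20 U/kg) or saline vehicle given the same way. BALF collected 6 h after PPE; TNF-α, MIP-2, MCP-1 and KC measured by ELISA. Mean ± SEM; Tukey's test.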

Series [10] deals with Mus musculus. The experiment in a line: Antiinflammatory activity against ICR mouse assessed as inhibition of porcine pancreatic elastase-induced increase in MIP-2 level at 7.5 to 38 ug/kg administered intratracheally 1 hr prior to porcine pancreatic elastase challenge measured after 6 hrs by ELISA. In kind it is functional, organism-based. In outline:
as §4

The test system of series [11] is Mus musculus. The series is described as follows: Antiinflammatory activity against ICR mouse assessed as inhibition of porcine pancreatic elastase-induced increase in MCP-1 level at 7.5 to 38 ug/kg administered intratracheally 1 hr prior to porcine pancreatic elastase challenge measured after 6 hrs by ELISA. In kind it is functional, organism-based. In a few lines: as §4
On the technique in general: In an ELISA, binding on a coated surface is turned into a signal by an enzyme label.

For series [12], the system named is Mus musculus. The experiment in a line: Antiinflammatory activity against ICR mouse assessed as inhibition of porcine pancreatic elastase-induced increase in KC level at 7.5 to 38 ug/kg administered intratracheally 1 hr prior to porcine pancreatic elastase challenge measured after 6 hrs by ELISA. In kind it is functional, organism-based. In outline: as §4
Series [13] relates to Mus musculus. The experiment in a line: Suppression of fecal pellet output in ICR mouse at 4.7 mg/kg administered intratracheally 1 hr prior to restraint stress measured for 1 hr relative to control. Further details: dose 4.7 mg/kg, route endotracheal. The series is classed as organism-based, Feces. The note with it: in vivo, inhaled_or_intranasal. In outline: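 Male ICR mice (4-6 weeks) dosed intratracheally in sterile saline (1 ml/kg) under isoflurane; vehicle controls received saline alone. One hour later each mouse was restrained individually in a 50 ml tube for 1 h, and fecal pellets excreted during restraint were counted. Mean ± SEM; Tukey's test.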

Series [14] relates to Mus musculus. The series is described as follows: Increase in heart rate in ICR mouse at 940 to 4700 ug/kg administered intratracheally measure immediately post dosing relative to control. The series is classed as ADME, organism-based. The conditions noted are these: in vivo, inhaled_or_intranasal. In outline:
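Male ICR mice (4-6 weeks) given compound intratracheally in sterile saline (1 ml/kg) under isoflurane; anaesthetised with chloral hydrate (500 mg/kg), pulse-oximeter sensor attached to thigh after 20 min. Heart rate (beats per minute) recorded immediately after dosing; percentage change from baseline to peak calculated. Mean ± SEM; Tukey's test.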

Series [15] relates to Lung. The experiment in a line: Drug level in ICR mouse lung treated intratracheally with 20 mg/kg (R)-Mepenzolate after 5 to 30 mins. In kind it is ADME, organism-based. Further details: dose 20 mg/kg, route endotracheal. The note with it: in vivo, inhaled_or_intranasal. In outline:
as §1

Each structure is given as a SMILES string. Active and inactive are the calls of the source. No cut-off for these calls is given here.

With `C[N+]1(C)CCC[C@@H](OC(=O)C(O)(c2ccccc2)c2ccccc2)C1.[Br-]`, the concentration at 5 min in series [1] is 44500 ng/mL. Further, the concentration at 0.25 h in series [2] is 6300 ng/mL. The concentration at 0.5 h in series [3] was 5100 ng/mL. In addition, the Drug metabolism result in the series with Lung [4] is “metabolite_notdetected”. Moreover, the result with Mus musculus [5], with Mus musculus [6], with Mus musculus [7], with Mus musculus [8], in the series with Mus musculus [9] and with Mus musculus [10] was Active. For the same compound, the outcome in the series with Mus musculus [11] and in the series on Mus musculus [12] was Active. Moreover, the Activity entry in the series on Mus musculus [13] and in the series on Mus musculus [14] was “Toxic” each time.

Turning to `C[N+]1(C)CCC[C@H](OC(=O)C(O)(c2ccccc2)c2ccccc2)C1.[Br-]`, the concentration at 5 min in series [1] was determined as 36400 ng/mL. Besides, the concentration at 0.25 h in [2] worked out at 7600 ng/mL. Moreover, the concentration at 0.5 h in series [3] turned out to be 6200 ng/mL. For the same compound, the Drug metabolism entry in the series with Lung [15] is recorded as “metabolite_notdetected”. Besides, the result with Mus musculus [5], in the series with Mus musculus [7], in the series on Mus musculus [8], in the series with Mus musculus [9], in the series on Mus musculus [10] and with Mus musculus [11] was Active. The result in the series with Mus musculus [12] was Active. For the same compound, the outcome in the series with Mus musculus [6] was inactive. Also, the Activity entry with Mus musculus [13] is given as “Non-toxic”; in the series on Mus musculus [14], “Toxic”.

With `C[N+]1(C)CCCC(OC(=O)C(O)(c2ccccc2)c2ccccc2)C1.[Br-]` (racemic) [MEPENZOLATE BROMIDE], the outcome in the series with Mus musculus [5], with Mus musculus [6], in the series on Mus musculus [7], in the series with Mus musculus [8], in the series with Mus musculus [9] and in the series on Mus musculus [10] was Active. The result in the series on Mus musculus [11] and in the series on Mus musculus [12] was Active. The Activity result in the series with Mus musculus [13] and with Mus musculus [14] was “Toxic” throughout.
